Blank lines part the entries; values can stand above or below the molecule they belong to. Calls of active or inactive are those of the source. No cut-off for these calls is given here.
Key:
[1] = (§1) Growth inhibition of human WM3629 cells by MTT assay; type: functional
Procedure, shortened: (§2)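 WM3629 cells kept in Tu2% medium. They were seeded at 5×10^3 cells/well, rested 24 h, then exposed to a 12-point three-fold serial dilution. GI50 was taken from an MTT reduction assay read at 590 nm.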

[2] = Selectivity ratio of GI50 for human WM3629 cells to GI50 for human A375P cells; type: functional
[3] = (§3) Growth inhibition of human A375P cells by MTT assay; type: functional
Procedure, shortened: (§4)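 A375P cells grown in DMEM with 10% FBS and 1% penicillin/streptomycin at 37 °C in 5% CO2. Cells were detached with trypsin-EDTA, seeded at 5×10^3 cells/well and left 24 h. They were then treated with a 12-point three-fold serial dilution. Viability was read by MTT reduction assay as absorbance at 590 nm.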

[4] = Growth inhibition of human A375P cells at 8.05 uM by MTT assay relative to total growth; type: functional; details: read-out: GI
[5] = system: WM3629; experiment: as §1; type: functional; procedure, shortened: as §2
[6] = system: A375P; experiment: as §3; type: functional; procedure, shortened: as §4
[7] = Growth inhibition of human A375P cells at 164 uM by MTT assay relative to total growth; type: functional; details: read-out: GI
[8] = molecular target: Cyclin-dependent kinase 2/cyclin E1 (Homo sapiens) (UniProt P24864+P24941); experiment: Inhibition of CDK2/cyclin E at 10 uM; type: protein-complex assay
Procedure, shortened: (§5)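 Single-dose panel screen across 30 kinases at 10 µM, run in duplicate; % inhibition reported.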

[9] = molecular target: Serine/threonine-protein kinase PAK 4 (Homo sapiens) (UniProt O96013); experiment: Inhibition of PAK4 at 10 uM; procedure, shortened: as §5
Chain of Serine/threonine-protein kinase PAK 4 (Homo sapiens) (O96013 whole entry, looked up): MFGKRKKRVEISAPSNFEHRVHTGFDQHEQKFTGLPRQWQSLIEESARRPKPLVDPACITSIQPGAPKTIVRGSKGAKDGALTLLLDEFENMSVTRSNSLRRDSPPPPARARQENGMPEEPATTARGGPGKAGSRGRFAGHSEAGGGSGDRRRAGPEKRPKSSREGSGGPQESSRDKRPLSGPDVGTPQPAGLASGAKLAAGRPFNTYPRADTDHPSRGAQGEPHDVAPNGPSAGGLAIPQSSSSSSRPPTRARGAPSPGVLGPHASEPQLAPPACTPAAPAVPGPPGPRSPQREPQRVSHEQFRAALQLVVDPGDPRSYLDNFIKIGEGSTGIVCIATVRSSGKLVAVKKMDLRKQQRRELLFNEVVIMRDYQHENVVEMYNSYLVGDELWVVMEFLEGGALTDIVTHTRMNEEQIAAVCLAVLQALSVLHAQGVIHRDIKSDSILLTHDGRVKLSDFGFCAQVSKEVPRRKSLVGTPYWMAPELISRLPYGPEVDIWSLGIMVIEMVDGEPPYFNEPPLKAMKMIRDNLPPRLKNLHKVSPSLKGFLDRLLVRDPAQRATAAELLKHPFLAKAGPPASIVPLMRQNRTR

[10] = molecular target: Mitogen-activated protein kinase 1 (Homo sapiens) (UniProt P28482); experiment: Inhibition of ERK2 at 10 uM; procedure, shortened: as §5
[11] = molecular target: ALK tyrosine kinase receptor (Homo sapiens) (UniProt Q9UM73); experiment: Inhibition of ALK at 10 uM; procedure, shortened: as §5
[12] = molecular target: Cyclin-dependent kinase 1/cyclin B1 (Homo sapiens) (UniProt P06493+P14635); experiment: Inhibition of CDK1/cyclin B at 10 uM; type: protein-complex assay; procedure, shortened: as §5
[13] = molecular target: Myotonin-protein kinase (Homo sapiens) (UniProt Q09013); experiment: Inhibition of DMPK at 10 uM; procedure, shortened: as §5
Chain of Myotonin-protein kinase (Homo sapiens) (Q09013 whole entry): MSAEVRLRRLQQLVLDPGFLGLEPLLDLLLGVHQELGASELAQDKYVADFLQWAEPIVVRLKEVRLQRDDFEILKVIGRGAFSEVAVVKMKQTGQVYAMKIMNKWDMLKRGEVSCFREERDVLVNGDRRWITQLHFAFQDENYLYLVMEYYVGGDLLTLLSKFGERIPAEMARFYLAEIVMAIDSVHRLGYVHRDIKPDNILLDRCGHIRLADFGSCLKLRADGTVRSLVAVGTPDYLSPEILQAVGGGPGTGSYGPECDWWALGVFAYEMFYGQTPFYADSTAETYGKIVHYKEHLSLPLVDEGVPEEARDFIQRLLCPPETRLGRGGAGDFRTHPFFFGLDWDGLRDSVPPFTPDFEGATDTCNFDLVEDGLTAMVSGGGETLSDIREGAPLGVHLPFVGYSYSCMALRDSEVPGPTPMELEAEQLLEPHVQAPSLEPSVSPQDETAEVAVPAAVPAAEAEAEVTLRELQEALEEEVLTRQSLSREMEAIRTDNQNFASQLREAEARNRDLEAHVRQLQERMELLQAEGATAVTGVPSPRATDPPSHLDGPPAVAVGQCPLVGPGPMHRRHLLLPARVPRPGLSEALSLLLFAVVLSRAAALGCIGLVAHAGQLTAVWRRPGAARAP

[14] = molecular target: Focal adhesion kinase 1 (Homo sapiens) (UniProt Q05397); experiment: Inhibition of human FAK at 10 uM; procedure, shortened: as §5
Chain of Focal adhesion kinase 1 (Homo sapiens) (Q05397 2-1052 limits assumed): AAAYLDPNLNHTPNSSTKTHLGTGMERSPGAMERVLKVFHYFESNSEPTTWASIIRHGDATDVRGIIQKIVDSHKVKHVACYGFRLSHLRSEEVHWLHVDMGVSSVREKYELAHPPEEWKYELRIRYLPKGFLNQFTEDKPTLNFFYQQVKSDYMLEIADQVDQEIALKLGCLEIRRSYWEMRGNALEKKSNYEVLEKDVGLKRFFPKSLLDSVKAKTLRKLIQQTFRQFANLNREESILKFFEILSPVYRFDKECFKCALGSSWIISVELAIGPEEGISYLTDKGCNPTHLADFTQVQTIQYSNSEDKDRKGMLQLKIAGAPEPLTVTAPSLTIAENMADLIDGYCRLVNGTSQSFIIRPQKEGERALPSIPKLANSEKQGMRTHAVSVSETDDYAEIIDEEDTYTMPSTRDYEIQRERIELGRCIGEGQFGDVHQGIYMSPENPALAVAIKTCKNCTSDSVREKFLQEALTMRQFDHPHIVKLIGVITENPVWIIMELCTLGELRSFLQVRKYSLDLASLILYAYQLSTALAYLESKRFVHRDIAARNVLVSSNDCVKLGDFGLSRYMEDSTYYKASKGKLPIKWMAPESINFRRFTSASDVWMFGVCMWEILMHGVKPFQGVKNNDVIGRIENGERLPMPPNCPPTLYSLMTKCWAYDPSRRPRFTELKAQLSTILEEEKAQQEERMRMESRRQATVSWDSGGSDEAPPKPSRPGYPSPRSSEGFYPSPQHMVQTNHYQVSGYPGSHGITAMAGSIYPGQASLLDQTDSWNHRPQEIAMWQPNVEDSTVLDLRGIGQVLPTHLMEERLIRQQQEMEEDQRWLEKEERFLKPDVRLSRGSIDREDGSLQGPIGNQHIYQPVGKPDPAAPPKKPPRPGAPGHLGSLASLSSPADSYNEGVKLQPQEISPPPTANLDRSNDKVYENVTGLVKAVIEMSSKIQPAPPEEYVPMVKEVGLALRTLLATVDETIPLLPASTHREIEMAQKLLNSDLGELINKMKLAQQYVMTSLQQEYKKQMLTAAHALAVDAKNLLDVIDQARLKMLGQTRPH

[15] = molecular target: Serine/threonine-protein kinase Chk1 (Homo sapiens) (UniProt O14757); experiment: Inhibition of CHK1 at 10 uM; procedure, shortened: as §5
Chain of Serine/threonine-protein kinase Chk1 (Homo sapiens) (O14757 whole entry): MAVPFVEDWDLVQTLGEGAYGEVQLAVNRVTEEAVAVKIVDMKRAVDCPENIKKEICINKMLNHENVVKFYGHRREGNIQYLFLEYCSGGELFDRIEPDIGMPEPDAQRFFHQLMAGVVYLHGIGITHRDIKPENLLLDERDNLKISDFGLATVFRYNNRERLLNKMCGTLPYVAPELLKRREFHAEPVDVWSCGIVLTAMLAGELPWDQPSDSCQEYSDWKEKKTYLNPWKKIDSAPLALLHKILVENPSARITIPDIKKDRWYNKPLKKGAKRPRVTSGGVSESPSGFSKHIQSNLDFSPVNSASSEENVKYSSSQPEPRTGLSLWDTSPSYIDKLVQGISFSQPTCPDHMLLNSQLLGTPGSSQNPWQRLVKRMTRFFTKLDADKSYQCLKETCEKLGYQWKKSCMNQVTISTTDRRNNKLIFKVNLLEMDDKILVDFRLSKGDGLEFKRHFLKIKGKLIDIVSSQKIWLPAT

[16] = molecular target: Proto-oncogene tyrosine-protein kinase Src (Homo sapiens) (UniProt P12931); experiment: Inhibition of c-Src at 10 uM; procedure, shortened: as §5
[17] = molecular target: Dual specificity mitogen-activated protein kinase kinase 1 (Homo sapiens) (UniProt Q02750); experiment: Inhibition of MEK1 at 10 uM; procedure, shortened: as §5
Chain of Dual specificity mitogen-activated protein kinase kinase 1 (Homo sapiens) (Q02750 whole entry): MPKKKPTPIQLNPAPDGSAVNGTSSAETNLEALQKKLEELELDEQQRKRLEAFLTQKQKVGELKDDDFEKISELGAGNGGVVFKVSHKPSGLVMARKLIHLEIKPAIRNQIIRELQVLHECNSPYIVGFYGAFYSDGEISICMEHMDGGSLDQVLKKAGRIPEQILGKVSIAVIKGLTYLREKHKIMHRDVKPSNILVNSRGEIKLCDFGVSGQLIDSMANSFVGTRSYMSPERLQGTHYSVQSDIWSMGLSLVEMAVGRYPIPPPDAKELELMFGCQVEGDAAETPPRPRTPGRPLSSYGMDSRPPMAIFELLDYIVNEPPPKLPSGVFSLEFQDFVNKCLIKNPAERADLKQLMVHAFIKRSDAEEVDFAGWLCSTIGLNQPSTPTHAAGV

[18] = molecular target: Tyrosine-protein kinase JAK3 (Homo sapiens) (UniProt P52333); experiment: Inhibition of JAK3 at 10 uM; procedure, shortened: as §5
[19] = molecular target: DNA-dependent protein kinase catalytic subunit (Homo sapiens) (UniProt P78527); experiment: Inhibition of DNA-PK at 10 uM; procedure, shortened: as §5
[20] = molecular target: Ribosomal protein S6 kinase beta-1 (Homo sapiens) (UniProt P23443); experiment: Inhibition of p70S6K at 10 uM; procedure, shortened: as §5
[21] = molecular target: Cyclin-dependent kinase 5/CDK5 activator 1 (Homo sapiens) (UniProt Q00535+Q15078); experiment: Inhibition of CDK5/p25 at 10 uM; type: protein-complex assay; procedure, shortened: as §5
[22] = molecular target: Mitogen-activated protein kinase 8 (Homo sapiens) (UniProt P45983); experiment: Inhibition of JNK1 at 10 uM; procedure, shortened: as §5
[23] = molecular target: Glycogen synthase kinase-3 beta (Homo sapiens) (UniProt P49841); experiment: Inhibition of GSK3-beta at 10 uM; procedure, shortened: as §5
[24] = molecular target: Epidermal growth factor receptor (Homo sapiens) (UniProt P00533); experiment: Inhibition of EGFR at 10 uM; procedure, shortened: as §5
[25] = molecular target: Insulin-like growth factor 1 receptor (Homo sapiens) (UniProt P08069); experiment: Inhibition of IGF1R at 10 uM; procedure, shortened: as §5
[26] = Inhibition of PKA at 10 uM
Procedure, shortened: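 Single-concentration screen at 10 µM within a 30-kinase panel, run in duplicate; read-out is percent inhibition of kinase activity.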

[27] = molecular target: Serine/threonine-protein kinase mTOR (Homo sapiens) (UniProt P42345); experiment: Inhibition of mTOR at 10 uM; procedure, shortened: as §5
[28] = molecular target: Proto-oncogene tyrosine-protein kinase ROS (Homo sapiens) (UniProt P08922); experiment: Inhibition of ROS at 10 uM; procedure, shortened: as §5
[29] = molecular target: RAC-alpha serine/threonine-protein kinase (Homo sapiens) (UniProt P31749); experiment: Inhibition of AKT1 at 10 uM; procedure, shortened: as §5
[30] = molecular target: Protein kinase C alpha type (Homo sapiens) (UniProt P17252); experiment: Inhibition of PKCalpha at 10 uM; procedure, shortened: as §5
[31] = molecular target: Macrophage-stimulating protein receptor (Homo sapiens) (UniProt Q04912); experiment: Inhibition of RON at 10 uM; procedure, shortened: as §5
[32] = molecular target: RAF proto-oncogene serine/threonine-protein kinase (Homo sapiens) (UniProt P04049); experiment: Inhibition of cRAF at 10 uM; procedure, shortened: as §5
[33] = molecular target: BDNF/NT-3 growth factors receptor (Homo sapiens) (UniProt Q16620); experiment: Inhibition of TrkB at 10 uM; procedure, shortened: as §5
Chain of BDNF/NT-3 growth factors receptor (Homo sapiens) (Q16620 32-822 limits assumed): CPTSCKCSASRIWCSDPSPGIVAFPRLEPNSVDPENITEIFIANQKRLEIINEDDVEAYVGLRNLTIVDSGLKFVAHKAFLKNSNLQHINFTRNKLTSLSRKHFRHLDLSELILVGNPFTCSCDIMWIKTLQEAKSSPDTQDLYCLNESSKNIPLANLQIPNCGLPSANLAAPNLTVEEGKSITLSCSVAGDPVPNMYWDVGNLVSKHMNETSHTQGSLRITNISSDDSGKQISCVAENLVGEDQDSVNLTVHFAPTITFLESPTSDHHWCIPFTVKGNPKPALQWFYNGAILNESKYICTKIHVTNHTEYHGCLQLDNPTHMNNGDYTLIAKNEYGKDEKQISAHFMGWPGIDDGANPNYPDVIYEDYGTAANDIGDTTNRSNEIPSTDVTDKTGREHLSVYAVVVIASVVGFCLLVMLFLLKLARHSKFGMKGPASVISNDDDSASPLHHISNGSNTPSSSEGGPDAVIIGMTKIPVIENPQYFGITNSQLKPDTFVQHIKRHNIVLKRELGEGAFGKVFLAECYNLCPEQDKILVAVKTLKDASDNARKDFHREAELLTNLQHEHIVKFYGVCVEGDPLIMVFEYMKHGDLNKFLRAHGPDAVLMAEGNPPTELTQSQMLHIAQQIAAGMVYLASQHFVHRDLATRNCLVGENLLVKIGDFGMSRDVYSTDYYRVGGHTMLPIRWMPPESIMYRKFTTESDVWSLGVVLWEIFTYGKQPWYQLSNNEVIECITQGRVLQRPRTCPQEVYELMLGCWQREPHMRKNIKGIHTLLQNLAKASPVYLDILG

[34] = molecular target: Receptor-type tyrosine-protein kinase FLT3 (Homo sapiens) (UniProt P36888); experiment: Inhibition of human FLT3 at 10 uM; procedure, shortened: as §5
[35] = molecular target: Tyrosine-protein kinase Lyn (Homo sapiens) (UniProt P07948); experiment: Inhibition of LYN at 10 uM; procedure, shortened: as §5
Chain of Tyrosine-protein kinase Lyn (Homo sapiens) (P07948 2-512 limits assumed): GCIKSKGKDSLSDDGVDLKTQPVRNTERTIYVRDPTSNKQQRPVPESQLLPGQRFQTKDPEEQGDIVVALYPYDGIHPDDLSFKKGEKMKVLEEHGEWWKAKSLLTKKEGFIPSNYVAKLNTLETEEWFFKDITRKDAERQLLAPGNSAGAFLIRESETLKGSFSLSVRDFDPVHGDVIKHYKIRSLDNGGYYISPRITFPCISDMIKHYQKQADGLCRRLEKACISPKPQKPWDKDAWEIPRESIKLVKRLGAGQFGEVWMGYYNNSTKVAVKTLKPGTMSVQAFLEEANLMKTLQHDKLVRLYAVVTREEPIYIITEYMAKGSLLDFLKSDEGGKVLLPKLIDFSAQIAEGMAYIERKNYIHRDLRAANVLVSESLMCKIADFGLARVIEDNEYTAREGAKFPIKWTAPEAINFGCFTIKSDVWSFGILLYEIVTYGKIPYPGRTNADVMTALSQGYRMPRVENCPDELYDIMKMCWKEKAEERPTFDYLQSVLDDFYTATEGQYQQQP

[36] = molecular target: Mitogen-activated protein kinase 14 (Homo sapiens) (UniProt Q16539); experiment: Inhibition of p38alpha at 10 uM; procedure, shortened: as §5
Chain of Mitogen-activated protein kinase 14 (Homo sapiens) (Q16539 whole entry): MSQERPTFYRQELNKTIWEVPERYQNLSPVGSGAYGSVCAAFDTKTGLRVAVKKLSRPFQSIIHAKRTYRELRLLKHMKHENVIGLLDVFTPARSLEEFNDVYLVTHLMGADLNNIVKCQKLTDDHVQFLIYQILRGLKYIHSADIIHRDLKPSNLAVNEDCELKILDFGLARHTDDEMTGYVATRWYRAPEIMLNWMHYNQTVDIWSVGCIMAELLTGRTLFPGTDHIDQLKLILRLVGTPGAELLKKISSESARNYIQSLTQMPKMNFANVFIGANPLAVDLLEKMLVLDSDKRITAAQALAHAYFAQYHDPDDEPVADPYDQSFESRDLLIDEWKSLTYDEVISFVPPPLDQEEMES

[37] = molecular target: Tyrosine-protein kinase SYK (Homo sapiens) (UniProt P43405); experiment: Inhibition of SYK at 10 uM; procedure, shortened: as §5

Compound: C[C@H](O)CNc1nccc(-n2ccnc2-c2cccc(NC(=O)Nc3cccc(C(F)(F)F)c3)c2)n1
- GI50 [1]: 7.86 µM
- RatioGI50 [2]: 5
- GI50 [3]: 19.2 µM

Compound: Cc1ccc2nc(NC(=O)Nc3cccc(-c4nccn4-c4ccnc(NC[C@H](C)O)n4)c3)sc2c1
- GI50 [1]: 4.54 µM
- RatioGI50 [2]: 5
- GI50 [3]: 19.4 µM

Compound: C[C@H](O)CNc1nccc(-n2ccnc2-c2ccc(NC(=O)Nc3ccc(Cl)c(Cl)c3)cc2)n1
- GI50 [1]: 2.45 µM
- GI50 [3]: 17.8 µM

Compound: COc1ccc(-c2cc(C(=O)Nc3ccc(-c4nccn4-c4ccnc(NC[C@H](C)O)n4)cc3)co2)cc1
- GI50 [1]: > 100 µM
- GI50 [3]: 8.05 µM
- inhibition of growth at 8.05 µM [4]: < 66%

- GI50 [6]: inactive
Compound: C[C@H](O)CNc1nccc(-n2ccnc2-c2cccc(NC(=O)c3cccc(C(F)(F)F)c3)c2)n1
- GI50 [5]: inactive
- RatioGI50 [2]: 5

Compound: C[C@H](O)CNc1nccc(-n2ccnc2-c2cccc(NC(=O)c3cc(-c4ccc(Cl)cc4)on3)c2)n1
- GI50 [1]: > 100 µM
- RatioGI50 [2]: 5
- inhibition of growth at 164 µM [7]: < 66%
- GI50 [3]: 164 µM

Compound: C[C@H](O)CNc1nccc(-n2ccnc2-c2ccc(NC(=O)c3coc(-c4cc(C(F)(F)F)ccc4Cl)c3)cc2)n1
- GI50 [1]: > 100 µM
- GI50 [3]: 2.23 µM

Compound: C[C@H](O)CNc1nccc(-n2ccnc2-c2cccc(NC(=O)c3ncc(-c4ccncc4)s3)c2)n1
- GI50 [1]: 13.8 µM
- RatioGI50 [2]: 5
- GI50 [3]: > 100 µM

Compound: C[C@H](O)CNc1nccc(-n2ccnc2-c2ccc(NC(=O)Nc3cccc(C(F)(F)F)c3)cc2)n1
- GI50 [1]: 12.9 µM
- GI50 [3]: 7.19 µM

Compound: C[C@H](O)CNc1nccc(-n2ccnc2-c2cccc(NC(=O)Nc3ccc(Cl)c(Cl)c3)c2)n1
- GI50 [1]: 0.65 µM
- RatioGI50 [2]: 5
- GI50 [3]: 5.93 µM

Compound: C[C@H](O)CNc1nccc(-n2ccnc2-c2ccc(NC(=O)Nc3cccc(Cl)c3)cc2)n1
- GI50 [1]: 4.99 µM
- GI50 [3]: 3.19 µM

Compound: C[C@H](O)CNc1nccc(-n2ccnc2-c2ccc(NC(=O)c3ncc(-c4ccncc4)s3)cc2)n1
- GI50 [1]: > 100 µM
- GI50 [3]: 139 µM

Compound: C[C@H](O)CNc1nccc(-n2ccnc2-c2cccc(NC(=O)c3ccc(N4CCOCC4)c(C(F)(F)F)c3)c2)n1
- GI50 [1]: 7.37 µM
- RatioGI50 [2]: 5
- GI50 [3]: 28.3 µM

Compound: C[C@H](O)CNc1nccc(-n2ccnc2-c2ccc(NC(=O)Nc3ccc(Cl)c(C(F)(F)F)c3)cc2)n1
- GI50 [1]: 4.43 µM
- GI50 [3]: 10.1 µM

Compound: C[C@H](O)CNc1nccc(-n2ccnc2-c2cccc(NC(=O)Nc3cccc(Cl)c3)c2)n1
- GI50 [1]: > 100 µM
- RatioGI50 [2]: 5
- GI50 [3]: 85.8 µM

Compound: CNC(=O)c1cc(Oc2ccc(NC(=O)Nc3ccc(Cl)c(C(F)(F)F)c3)cc2)ccn1 [SORAFENIB]
- GI50 [1]: 0.78 µM
- GI50 [3]: 5.58 µM

- GI50 [6]: inactive
Compound: COc1ccc(-c2cc(C(=O)Nc3cccc(-c4nccn4-c4ccnc(NC[C@H](C)O)n4)c3)co2)cc1
- GI50 [1]: 22.3 µM
- RatioGI50 [2]: 5

Compound: C[C@H](O)CNc1nccc(-n2ccnc2-c2ccc(NC(=O)c3ccc(N4CCOCC4)c(C(F)(F)F)c3)cc2)n1
- GI50 [1]: > 100 µM
- GI50 [3]: > 100 µM

Compound: C[C@H](O)CNc1nccc(-n2ccnc2-c2cccc(NC(=O)Nc3ccc(Cl)c(C(F)(F)F)c3)c2)n1
- GI50 [1]: > 100 µM
- RatioGI50 [2]: 5
- GI50 [3]: 58.2 µM

Compound: C[C@H](O)CNc1nccc(-n2ccnc2C(=O)c2ccc(NC(=O)Nc3ccc(Cl)c(C(F)(F)F)c3)cc2)n1
- GI50 [1]: 3.51 µM
- GI50 [3]: 9.29 µM

Compound: Cc1cn(-c2cc(C(=O)Nc3cccc(-c4nccn4-c4ccnc(NC[C@H](C)O)n4)c3)cc(C(F)(F)F)c2)cn1
- GI50 [1]: 3.49 µM
- RatioGI50 [2]: 5
- GI50 [3]: 6.72 µM

Compound: C[C@H](O)CNc1nccc(-n2ccnc2-c2cccc(NC(=O)Nc3ccc(N4CCOCC4)c(C(F)(F)F)c3)c2)n1
- GI50 [1]: 3.28 µM
- RatioGI50 [2]: 5
- GI50 [3]: 34.6 µM

Compound: C[C@H](O)CNc1nccc(-n2ccnc2-c2cccc(NC(=O)c3coc(-c4cc(C(F)(F)F)ccc4Cl)c3)c2)n1
- GI50 [5]: inactive
- RatioGI50 [2]: 5

Compound: C[C@H](O)CNc1nccc(-n2ccnc2-c2ccc(NC(=O)c3cc(-c4ccc(Cl)cc4)on3)cc2)n1
- GI50 [1]: > 100 µM
- GI50 [3]: > 100 µM

Compound: C[C@H](O)CNc1nccc(-n2ccnc2-c2ccc(NC(=O)c3cc(N4CCOCC4)cc(C(F)(F)F)c3)cc2)n1
- GI50 [1]: 2.25 µM
- GI50 [3]: 35.6 µM

- inhibition [8]: < 0%
- inhibition [9]: < 0%
- inhibition [10]: 10%
- inhibition [11]: 0.8%
- inhibition [12]: 21%
- inhibition [13]: 7.6%
- inhibition [14]: 0%
- inhibition [15]: 5.9%
- inhibition [16]: < 0%
- inhibition [17]: < 0%
- inhibition [18]: 0.21%
- inhibition [19]: 9.4%
- inhibition [20]: 17%
- inhibition [21]: 2.4%
- inhibition [22]: < 0%
- inhibition [23]: 14%
- inhibition [24]: 1.7%
- inhibition [25]: 3.6%
- inhibition [26]: 6.8%
- inhibition [27]: 1.5%
- inhibition [28]: 0.19%
- inhibition [29]: 5.1%
- inhibition [30]: 1.1%
- inhibition [31]: 5%
- inhibition [32]: 99%
- inhibition [33]: < 0%
- inhibition [34]: 82%
- inhibition [35]: 21%
- inhibition [36]: 89%
- inhibition [37]: 13%
Compound: C[C@H](O)CNc1nccc(-n2ccnc2-c2cccc(NC(=O)c3ccc(Cl)c(C(F)(F)F)c3)c2)n1
- GI50 [1]: 0.62 µM
- RatioGI50 [2]: 5
- GI50 [3]: 4.49 µM

Compound: C[C@H](O)CNc1nccc(-n2ccnc2-c2ccc(NC(=O)c3ccc(Cl)c(C(F)(F)F)c3)cc2)n1
- GI50 [1]: > 100 µM
- GI50 [3]: 79.2 µM

Compound: C[C@H](O)CNc1nccc(-n2ccnc2C(=O)c2ccc(NC(=O)c3ccc(Cl)c(C(F)(F)F)c3)cc2)n1
- GI50 [1]: 1.37 µM
- GI50 [3]: 2.51 µM

Compound: C[C@H](O)CNc1nccc(-n2ccnc2-c2cccc(NC(=O)c3cc(N4CCN(C)CC4)cc(C(F)(F)F)c3)c2)n1
- GI50 [1]: 9.13 µM
- RatioGI50 [2]: 5
- GI50 [3]: 10.4 µM

Reference: ChEMBL document CHEMBL1155370, “Discovery and initial SAR of pyrimidin-4-yl-1H-imidazole derivatives with antiproliferative activity against melanoma cell lines” (Bioorg Med Chem Lett, 2010)
